Results reported in ChEMBL document CHEMBL1177821, “Structure-activity relationships and hepatic safety risks of thiazole agonists of the thrombopoietin receptor” (Bioorg Med Chem Lett, 2010).
One block for each compound: values may come before it. Calls of active or inactive are those of the source. The rule behind the calls is not given here.

Tests used:
Thrombopoietin receptor = biological target: T1, Thrombopoietin receptor (Homo sapiens, UniProt P40238); assay: Agonist activity at human TPO receptor expressed in murine BaF3 cells
T1 sequence (P40238 whole entry): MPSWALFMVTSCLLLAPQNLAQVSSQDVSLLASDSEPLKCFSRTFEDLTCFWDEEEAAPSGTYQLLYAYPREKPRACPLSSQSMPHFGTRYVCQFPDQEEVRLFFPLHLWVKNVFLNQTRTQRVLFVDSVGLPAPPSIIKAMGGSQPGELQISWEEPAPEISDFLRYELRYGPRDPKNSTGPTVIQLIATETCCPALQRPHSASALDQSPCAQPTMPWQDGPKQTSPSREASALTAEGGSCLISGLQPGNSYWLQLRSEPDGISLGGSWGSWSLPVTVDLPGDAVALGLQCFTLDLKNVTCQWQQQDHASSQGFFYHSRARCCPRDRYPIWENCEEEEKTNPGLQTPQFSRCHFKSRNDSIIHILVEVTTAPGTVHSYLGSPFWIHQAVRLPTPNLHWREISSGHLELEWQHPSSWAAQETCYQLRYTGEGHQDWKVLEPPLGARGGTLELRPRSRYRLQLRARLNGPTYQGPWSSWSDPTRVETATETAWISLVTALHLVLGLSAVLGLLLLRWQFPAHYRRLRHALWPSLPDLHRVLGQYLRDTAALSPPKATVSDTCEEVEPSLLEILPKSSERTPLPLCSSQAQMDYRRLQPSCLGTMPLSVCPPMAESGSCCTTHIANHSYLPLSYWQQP

Mus musculus [1] = species on record: Mus musculus; assay: Increase of platelets level in human TPO receptor transgenic mouse measured after 6 days; assay type: functional, organism-based
Procedure, shortened: (§1)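 Human TPO receptor transgenic mice (knock-out/human knock-in of receptor exons 8–10, spanning the transmembrane domain) and wild-type mice given compound on days 0 and 1. Platelets counted on day 6.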

Rattus norvegicus [2] = assay: Toxicity in rat assessed as histopathological changes at 10 to 150 mg/kg, po after 4 days; assay type: organism-based; design: dose 10-150 mg/kg, route oral; details: in vivo, 96 h
Procedure, shortened: (§2)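 Rats dosed orally once daily for four days at 10, 50 or 150 mg/kg, four animals per dose. Clinical pathology including ALT and bilirubin checked on days 1 and 5. Histopathology examined.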

Mus musculus [3] = species on record: Mus musculus; assay: Increase of platelets level in mouse measured after 6 days; assay type: functional, organism-based
Procedure, shortened: as §1

Rattus norvegicus [4] = assay: Toxicity in rat assessed as change in clinical pathology at 10 to 150 mg/kg, po after 4 days; assay type: organism-based; design: dose 10-150 mg/kg, route oral; details: in vivo, 96 h
Procedure, shortened: as §2

Rattus norvegicus [5] = assay: Toxicity in rat assessed as elevation of AST level at 500 mg/kg, po; assay type: organism-based; design: dose 500 mg/kg, route oral; details: in vivo
Procedure, shortened: (§3)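 Single oral doses of 50, 250 or 500 mg/kg given to rats, each study with its own control group. Mean serum AST and ALT (IU/L) measured. Histopathology of liver also examined.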

[6] = AUC (0 to 24 hrs) in rat at 500 mg/kg, po; assay type: ADME, organism-based; design: time < 24 hr, dose 500 mg/kg, route oral; details: plasma
Procedure, shortened: (§4)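 Rats given single oral doses of 50, 250 or 500 mg/kg, with a separate vehicle control group in each study. Mean Cmax (µg/mL) and mean AUC0–24 (µg h/mL) taken as total (bound plus unbound) plasma concentrations.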

[7] = Cmax in rat at 500 mg/kg, po; assay type: ADME, organism-based; design: dose 500 mg/kg, route oral; details: in vivo
Procedure, shortened: as §4

[8] = AUC (0 to 24 hrs) in rat at 50 mg/kg, po; assay type: ADME, organism-based; design: time < 24 hr, dose 50 mg/kg, route oral; details: plasma
Procedure, shortened: as §4

Rattus norvegicus [9] = assay: Toxicity in rat assessed as elevation of ALT level at 500 mg/kg, po; assay type: organism-based; design: dose 500 mg/kg, route oral; details: in vivo
Procedure, shortened: as §3

[10] = AUC (0 to 24 hrs) in rat at 250 mg/kg, po; assay type: ADME, organism-based; design: time < 24 hr, dose 250 mg/kg, route oral; details: plasma
Procedure, shortened: as §4

[11] = Cmax in rat at 50 mg/kg, po; assay type: ADME, organism-based; design: dose 50 mg/kg, route oral; details: in vivo
Procedure, shortened: as §4

[12] = Cmax in rat at 250 mg/kg, po; assay type: ADME, organism-based; design: dose 250 mg/kg, route oral; details: in vivo
Procedure, shortened: as §4

Rattus norvegicus [13] = assay: Toxicity in rat assessed as elevation of AST level at 250 mg/kg, po; assay type: organism-based; design: dose 250 mg/kg, route oral; details: in vivo
Procedure, shortened: as §3

Rattus norvegicus [14] = assay: Toxicity in rat assessed as elevation of ALT level at 50 mg/kg, po; assay type: organism-based; design: dose 50 mg/kg, route oral; details: in vivo
Procedure, shortened: as §3

Rattus norvegicus [15] = assay: Toxicity in rat assessed as elevation of ALT level at 250 mg/kg, po; assay type: organism-based; design: dose 250 mg/kg, route oral; details: in vivo
Procedure, shortened: as §3

Rattus norvegicus [16] = assay: Toxicity in rat assessed as elevation of AST level at 50 mg/kg, po; assay type: organism-based; design: dose 50 mg/kg, route oral; details: in vivo
Procedure, shortened: as §3

Structure (SMILES): N#Cc1sc(NC(=O)c2cnc(N3CCC(C(=O)O)CC3)c(Cl)c2)nc1-c1ccc(F)c(C(F)(F)F)c1
EC50 (Thrombopoietin receptor): > 898 nM

Structure (SMILES): O=C(Nc1nc(-c2ccc(F)c(OC(F)(F)F)c2)c(F)s1)c1cnc(N2CCC(C(=O)O)CC2)c(Cl)c1
EC50 (Thrombopoietin receptor): 620 nM

Structure (SMILES): O=C(Nc1nc(-c2ccc(F)c(C(F)(F)F)c2)ns1)c1cnc(N2CCC(C(=O)O)CC2)c(Cl)c1
EC50 (Thrombopoietin receptor): 574 nM

Structure (SMILES): O=C(Nc1nc(-c2ccc(Cl)c(Cl)c2)c(F)s1)c1cnc(N2CCC(C(=O)O)CC2)c(Cl)c1
EC50 (Thrombopoietin receptor): > 1000 nM

Structure (SMILES): CCOCc1cc(-c2nc(NC(=O)c3cnc(N4CCC(C(=O)O)CC4)c(Cl)c3)sc2F)ccc1F
EC50 (Thrombopoietin receptor): > 970 nM

Structure (SMILES): O=C(Nc1nc(-c2cccc(C(F)(F)F)c2F)c(F)s1)c1cnc(N2CCC(C(=O)O)CC2)c(Cl)c1
EC50 (Thrombopoietin receptor): 702 nM

Structure (SMILES): O=C(Nc1nc(-c2cccc(C(F)(F)F)c2F)cs1)c1cnc(N2CCC(C(=O)O)CC2)c(Cl)c1
Activity (Rattus norvegicus [5]): 3495 IU/L | AUC(0-t) at 24 h [6]: 1490 µg·h/mL | Cmax [7]: 84000 ng/mL | AUC(0-t) at 24 h [8]: 84 µg·h/mL | Activity (Rattus norvegicus [9]): 579 IU/L | AUC(0-t) at 24 h [10]: 832 µg·h/mL | EC50 (Mus musculus [1]): 27 µg·h/mL | Cmax [11]: 20000 ng/mL | Cmax [12]: 48000 ng/mL | Activity (Rattus norvegicus [13]): 2952 IU/L | Activity (Rattus norvegicus [14]): 442 IU/L | Activity (Rattus norvegicus [2]): Non-toxic | Activity (Rattus norvegicus [15]): 450 IU/L | Activity (Mus musculus [3]): inactive | Activity (Rattus norvegicus [16]): 1937 IU/L | Activity (Rattus norvegicus [4]): Non-toxic

Structure (SMILES): O=C(Nc1ccn(-c2cccc(C(F)(F)F)c2F)n1)c1cnc(N2CCC(C(=O)O)CC2)c(Cl)c1
EC50 (Thrombopoietin receptor): > 811 nM

Structure (SMILES): O=C(Nc1nc(-c2ccc(F)c(Br)c2)c(F)s1)c1cnc(N2CCC(C(=O)O)CC2)c(Cl)c1
EC50 (Thrombopoietin receptor): 670 nM

Structure (SMILES): O=C(Nc1nc(-c2ccc(F)c(Cl)c2)c(F)s1)c1cnc(N2CCC(C(=O)O)CC2)c(Cl)c1
EC50 (Thrombopoietin receptor): 480 nM

Structure (SMILES): O=C(Nc1nc(-c2ccc(F)c(OCC(F)(F)F)c2)c(F)s1)c1cnc(N2CCC(C(=O)O)CC2)c(Cl)c1
EC50 (Thrombopoietin receptor): 950 nM

Continued by falling EC50 (Thrombopoietin receptor), values first:

EC50 (Thrombopoietin receptor): 220 nM
Structure (SMILES): CCCCc1cc(-c2nc(NC(=O)c3cnc(N4CCC(C(=O)O)CC4)c(Cl)c3)sc2F)ccc1F

EC50 (Thrombopoietin receptor): 160 nM
Structure (SMILES): CCc1sc(NC(=O)c2cnc(N3CCC(C(=O)O)CC3)c(Cl)c2)nc1-c1ccc(F)c(C(F)(F)F)c1

EC50 (Thrombopoietin receptor): 130 nM
Structure (SMILES): CCCc1sc(NC(=O)c2cnc(N3CCC(C(=O)O)CC3)c(Cl)c2)nc1-c1ccc(F)c(C(F)(F)F)c1

EC50 (Thrombopoietin receptor): 100 nM
Structure (SMILES): O=C(Nc1nc(-c2ccc(F)c(C(F)(F)F)c2)cs1)c1cnc(N2CCC(C(=O)O)CC2)c(Cl)c1

EC50 (Mus musculus [1]): 7 µg·h/mL | EC50 (Thrombopoietin receptor): 89 nM
Structure (SMILES): O=C(Nc1nc(-c2ccc(F)c(C(F)(F)F)c2)c(F)s1)c1cnc(N2CCC(C(=O)O)CC2)c(Cl)c1
Activity (Rattus norvegicus [2]): Non-toxic | Activity (Mus musculus [3]): inactive | Activity (Rattus norvegicus [4]): Non-toxic

EC50 (Thrombopoietin receptor): 86 nM
Structure (SMILES): O=C(Nc1nc(-c2ccc(F)c(C(F)(F)F)c2)c(Cl)s1)c1cnc(N2CCC(C(=O)O)CC2)c(Cl)c1

EC50 (Thrombopoietin receptor): 66 nM
Structure (SMILES): Cc1sc(NC(=O)c2cnc(N3CCC(C(=O)O)CC3)c(Cl)c2)nc1-c1ccc(F)c(C(F)(F)F)c1

EC50 (Thrombopoietin receptor): 58 nM
Structure (SMILES): CC(C)Cc1cc(-c2nc(NC(=O)c3cnc(N4CCC(C(=O)O)CC4)c(Cl)c3)sc2F)ccc1F
